Laboratory results reported in ChEMBL document CHEMBL1124081, “Synthesis and antiulcer activity of 5,11-dihydro[1]benzoxepino[3,4-b]pyridines” (J Med Chem, 1988).
Several values for one entry are separate records, joined by “and”; a condition that tells them apart may be missing. Identical values can stand only once.

Tests used:
[1] = target: Muscarinic acetylcholine receptor; assay: Binding affinity was measured for Muscarinic acetylcholine receptor; type: protein assay
Procedure, shortened: (§1)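 Rat striatum homogenized in 10 vol distilled water, diluted to 200 vol of wet tissue weight with 50 mM Na-K phosphate buffer pH 7.4 (1 mL ≈ 5 mg wet tissue). [3H]quinuclidinyl benzilate (final 1.26 nM) plus drug in 10% ethanol, 37 °C for 60 min. Nonspecific binding defined with dexetimide (final 1 μM). Rapid GF/B filtration, three ice-cold buffer rinses, liquid scintillation counting.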

[2] = test system: Rattus norvegicus; assay: Inhibition of stress-induced ulcer formation in rats by 10 mg/kg p.o. administration.; type: functional; settings: for Inhibition: 10 mg/kg; for inhibition in vivo at 10 mg/kg: Rattus norvegicus
Procedure, shortened: (§2)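 Rats, 190-210 g, fasted 17 h with water allowed. Compound given orally 10 min before stress, 0.5 mL/100 g. Restrained in stress cage and immersed in 23 ± 1 °C water for 7 h without food or water. CO2 kill, stomach opened along greater curvature, total glandular ulcer length (mm) measured. % inhibition = (control − treated)/control × 100. Student's t test.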

[3] = test system: Rattus norvegicus; assay: The antiulcer activity against stress-induced ulcer in rats by 30 mg/kg peroral administration.; type: functional; settings: route oral; procedure, shortened: as §2
[4] = target: T1, Muscarinic acetylcholine receptor (Rattus norvegicus) (UniProt P08482+P08483+P08485+P08911+P10980); assay: Percentage inhibition […] concentration 10 e-5M; type: protein assay
[5] = target: T1, Muscarinic acetylcholine receptor (Rattus norvegicus); assay: Percentage inhibition for Muscarinic acetylcholine receptor at concentration 10 e-5M; procedure, shortened: as §1
[6] = target: T1, Muscarinic acetylcholine receptor (Rattus norvegicus); assay: Percentage inhibition for Muscarinic acetylcholine receptor at concentration 10 e-6M; type: protein assay; procedure, shortened: as §1

CCN(CC)CCNC1c2ccccc2OCc2ncccc21 (single isomer, unassigned) [listing 1 of 2 here]
Ki [1]: 1100 nM | Inhibition ([2]; route oral): <55%

CCN(CC)CCNC1c2cc(F)ccc2OCc2ncccc21 (stereo not given)
inhibition in vivo at 30 mg/kg [3]: < 87% | inhibition in vivo at 10 mg/kg ([2]; po): < 53%

c1ccc2c(c1)OCc1ncccc1C2NCCN1CCCCC1 (stereo not given)
inhibition in vivo at 30 mg/kg [3]: 52%

CCN(CC)CCNC1c2ccccc2SCc2ncccc21 (stereo not given)
inhibition in vivo at 30 mg/kg [3]: 19%

CCN(CC)CCNC1c2ccccc2Oc2ncccc21 (stereo not given)
inhibition in vivo at 30 mg/kg [3]: < 60% | inhibition in vivo at 10 mg/kg ([2]; po): 18%

CCN(CC)CCNC1c2ccccc2OCc2ncccc21 (stereo in doubt; 11)
inhibition in vivo at 30 mg/kg [3]: 85% | Ki [1]: 1600 nM | Inhibition ([2]; route oral): 65% and 57%

CCN(CC)CCN(C(C)=O)C1c2ccccc2OCc2ncccc21 (stereo not given)
inhibition in vivo at 30 mg/kg [3]: 0%

NCCNC1c2ccccc2OCc2ncccc21 (stereo not given)
inhibition in vivo at 30 mg/kg [3]: 19%

c1ccc2c(c1)OCc1ncccc1C2NCCN1CCCC1 (stereo not given)
inhibition in vivo at 30 mg/kg [3]: 72% | inhibition in vivo at 10 mg/kg ([2]; po): 68%

CCN(CC)CCCNC1c2ccccc2OCc2ncccc21 (stereo not given)
inhibition in vivo at 30 mg/kg [3]: 55% | inhibition in vivo at 10 mg/kg ([2]; po): 34%

CC1CC[C@H](C)N1CCNC1c2ccccc2OCc2ncccc21 (stereo not given in full)
inhibition in vivo at 30 mg/kg [3]: 69% | inhibition in vivo at 10 mg/kg ([2]; po): 64%

CC(C)N(CCNC1c2ccccc2OCc2ncccc21)C(C)C (stereo not given)
inhibition in vivo at 30 mg/kg [3]: 88% | inhibition in vivo at 10 mg/kg ([2]; po): 61%

c1ccc2c(c1)OCc1ncccc1C2NCCN1CCOCC1 (stereo not given)
inhibition in vivo at 30 mg/kg [3]: 73% | inhibition in vivo at 10 mg/kg ([2]; po): 7%

CCN1CCCC(NC2c3ccccc3OCc3ncccc32)C1 (stereo not given)
inhibition in vivo at 30 mg/kg [3]: 67%

CN(C)CCNC1c2ccccc2OCc2ncccc21 (stereo not given)
inhibition in vivo at 30 mg/kg [3]: 85% | inhibition in vivo at 10 mg/kg ([2]; po): 24%

c1cncc(NC2c3ccccc3OCc3ncccc32)c1 (stereo not given)
inhibition in vivo at 30 mg/kg [3]: 15%

CCN(CC)CCNC1c2cc(Cl)ccc2OCc2ncccc21 (stereo not given)
inhibition in vivo at 30 mg/kg [3]: 30%

CCN(CC)CCNC1c2ccccc2OCc2ncccc21 (single isomer, unassigned; (+))
Ki [1]: 3000 nM | inhibition in vivo at 10 mg/kg ([2]; po): < 63%

c1ccc2c(c1)OCc1ncccc1C2NC1CN2CCC1CC2 (stereo not given)
inhibition in vivo at 30 mg/kg [3]: 36%

CCNCCNC1c2ccccc2OCc2ncccc21 (stereo not given)
inhibition in vivo at 30 mg/kg [3]: < 55%

CC(C)N(CC(=O)NC1c2ccccc2OCc2ncccc21)C(C)C (stereo not given)
inhibition in vivo at 30 mg/kg [3]: < 45% | inhibition in vivo at 10 mg/kg ([2]; po): 17% | inhibition [4]: 12%

CCN(CC)CCN(CC)C1c2ccccc2OCc2ncccc21 (stereo not given)
inhibition in vivo at 30 mg/kg [3]: 33% | inhibition [5]: 15%

CC1CCC(C)N1CCNC1c2ccccc2OCc2ncccc21 (stereo not given)
inhibition in vivo at 30 mg/kg [3]: 94% | inhibition in vivo at 10 mg/kg ([2]; po): 67%

CCN(CC)CCNC1c2cc(C)ccc2OCc2ncccc21 (stereo not given)
inhibition in vivo at 30 mg/kg [3]: 40%

O=C(Cn1ccnc1)NC1c2ccccc2OCc2ncccc21 (stereo not given)
inhibition in vivo at 30 mg/kg [3]: 12% | inhibition in vivo at 10 mg/kg ([2]; po): 6%

CCN(CC)CC(=O)NC1c2ccccc2OCc2ncccc21 (stereo not given)
inhibition in vivo at 30 mg/kg [3]: 16% | inhibition in vivo at 10 mg/kg ([2]; po): 10%

CCN(CC)CCNC1c2cccnc2COc2c(C)cccc21 (stereo not given)
inhibition in vivo at 30 mg/kg [3]: < 48% | inhibition in vivo at 10 mg/kg ([2]; po): < 36%

CN/C(=N\CCSCc1nc[nH]c1C)NC#N [CIMETIDINE]
inhibition in vivo at 30 mg/kg [3]: < 39% | inhibition in vivo at 10 mg/kg ([2]; route oral): 33%

CC1CCCC(C)N1CCNC1c2ccccc2OCc2ncccc21 (stereo not given)
inhibition in vivo at 30 mg/kg [3]: < 64% | inhibition [6]: 3%

CCN(CC)CCNC1c2ccccc2OCc2ncccc21 (single isomer, unassigned) [listing 2 of 2 here]
inhibition [5]: 38%

CN1CCN(CC(=O)N2c3ccccc3C(=O)Nc3cccnc32)CC1 [PIRENZEPINE]
inhibition in vivo at 30 mg/kg [3]: < 86% | inhibition in vivo at 10 mg/kg ([2]; po): < 67%

Cc1ccc2c(c1)C(N1CCN(C)CC1)c1cccnc1CO2 (stereo not given)
inhibition in vivo at 30 mg/kg [3]: 7%

CN1CCN(C2c3ccccc3OCc3ncccc32)CC1 (stereo not given)
inhibition in vivo at 30 mg/kg [3]: 76% | inhibition in vivo at 10 mg/kg ([2]; route oral): 28%

CCN(CC)CC(C)NC1c2ccccc2OCc2ncccc21 (stereo not given)
inhibition in vivo at 30 mg/kg [3]: 62%

CN1CCN(CC(=O)NC2c3ccccc3OCc3ncccc32)CC1 (stereo not given)
inhibition in vivo at 30 mg/kg [3]: < 56% | inhibition [6]: 3% | inhibition in vivo at 10 mg/kg ([2]; po): 31%
